Assay results collected from several papers.
Lines come from different studies, so protocols differ.
Target: Interleukin-1 receptor-associated kinase 1 (IRAK1, Homo sapiens, UniProt P51617)

CCN(CC)CCNC(=O)c1c(C)[nH]c(/C=C2\C(=O)Nc3ccc(F)cc32)c1C  inhibition (enzyme activity; inhibitor; 10 µM): 86%
Cc1ccc(C(=O)NCc2ccsc2)cc1C#Cc1cn(C(C)C)c2ncnc(N)c12  activity vs control (enzyme activity; inhibitor; 1 µM): 86%
COc1ccc2c(c1)O[C@H](c1ccc(OC)c(OC)c1)C[C@@H]2NC(=O)C1(c2ccc3c(c2)OC(F)(F)O3)CC1  remaining binding (cell-free assay; competition with immobilised ligand; 1 µM): 93%
CN1CC(Oc2cnc(C#N)cc2-c2ccn3nc(NC(=O)C4CC4)cc3c2)C1  inhibition (enzyme activity; inhibitor; 1 µM): 38%
CC/C(=N\NC(=O)NCc1cccc(O)c1)c1ccc(O)c(C)c1O  inhibition (enzyme activity; inhibitor; 0.1 µM): -0.6%
CS(=O)(=O)c1cc(C2(NC(=O)c3cncc4c3cnn4-c3ccc(F)cc3)CC2)ccn1  remaining binding (cell-free assay; competition with immobilised ligand; 1 µM): 87%
CNC(=O)c1cc(Oc2ccc(NC(=O)Nc3ccc(Cl)c(C(F)(F)F)c3)cc2)ccn1  inhibition (enzyme activity; inhibitor; 10 µM): 60%
O=C(Nc1ccc(Oc2ccc(F)cc2)cc1)N1CCc2ncccc2[C@H]1c1ccc(F)cc1  remaining binding (cell-free assay; competition with immobilised ligand; 1 µM): 88%
CN(C)C1CCN(CC#Cc2nn(C3CCCC3)c3nc(NCc4ccccc4)ncc23)C1 (centres unmarked)  inhibition (enzyme activity; inhibitor; FRET; 0.1 µM): 6%
Cc1ccc(Nc2nccc(N(C)c3ccc4c(C)n(C)nc4c3)n2)cc1S(N)(=O)=O  inhibition (enzyme activity; inhibitor; 10 µM): 25%
COc1cc(Cl)c(C(=O)N[C@@H](CN[C@H]2CC[C@@H](N)CC2)Cc2ccc(C#N)cc2)cc1-c1ccc(CN[C@H](C)c2ccc(C)cc2)o1  remaining activity (enzyme activity; inhibitor; 1 µM): 97%
C=CC(=O)Nc1cc(Nc2nccc(Nc3cc(Cl)c(F)cc3C(C)(C)O)n2)c(OC)cc1N1CC[C@@H](N(C)C)C1  inhibition (enzyme activity; inhibitor; 1 µM): 11%
COc1ccc(COc2ccc(Cc3cnc(N)nc3N)cc2OC)cc1  remaining signal (cell-free assay; 0.5 µM): 123%
CCOC(=O)c1cc2cc(-c3cc(C(=O)NCc4ccc(C(=O)O)cc4)nn3C)ccc2[nH]1  remaining binding (cell-free assay; competition with immobilised ligand; 0.1 µM): 85%
N#CCCc1ccc2c(c1)-c1[nH]c3ccc([N+](=O)[O-])cc3c1CC(=O)N2  remaining signal (cell-free assay; 0.5 µM): 74.9%
CN(C)CC#Cc1ccc(OCCCc2sc(N3CCc4cccc(C(=O)Nc5nc6ccccc6s5)c4C3)nc2C(=O)O)c(F)c1  remaining binding (cell-free assay; competition with immobilised ligand; 1 µM): 100%
COc1cccc2c(NCc3ccccc3)nc(-n3c(N)nc4ccccc43)nc12  inhibition (target engagement in cells; inhibitor; chemoproteomics; 20 mM): -2.2%
COc1cc(Nc2cnc(C#N)c(O[C@H](C)CN(C)C)n2)ncc1-c1cnn(C)c1  remaining activity (enzyme activity; inhibitor; radiometric; 10 µM): 9%
CCCOc1ccc([C@@H]2[C@@H](C(=O)O)[C@H](c3ccc4c(c3)OCO4)CN2CC(=O)Nc2c(CC)cccc2CC)cc1  remaining binding (cell-free assay; competition with immobilised ligand; 1 µM): 96%
Nc1ncnc2occ(-c3ccc(NC(=O)Nc4cc(C(F)(F)F)ccc4F)cc3)c12  remaining signal (cell-free assay; inhibitor; 20 µM): 0.85%
COc1cc(-c2cc(-c3ccc(N4CCNCC4)cc3)cnc2C)cc(OC)c1OC  inhibition (enzyme activity; inhibitor; 1 µM): 1%
O=C(Nc1cnn(-c2csc(C(=O)NC3COC3)c2)c1)Nc1c(F)cccc1Cl  remaining activity (enzyme activity; inhibitor; 5 µM): 107%
CCCOc1ccc(OC)c(F)c1C(=O)c1ccc(C(=O)N[C@@H]2CNC[C@H]2NC(=O)c2ccc3[nH]ncc3c2)cc1  remaining activity (enzyme activity; inhibitor; 10 µM): 49%
O=C(Nc1cnn(-c2csc(C(=O)NC3COC3)c2)c1)Nc1ccccc1Cl  remaining activity (enzyme activity; inhibitor; 5 µM): 112%
CC(=O)N1CCC(c2ccc(C(=O)NC3=NCCN3)cc2C(F)(F)F)CC1  remaining binding (cell-free assay; competition with immobilised ligand; 1 µM): 78%
CC(C)(C)c1nc(-c2cccc(NS(=O)(=O)c3c(F)cccc3F)c2F)c(-c2ccnc(N)n2)s1  remaining activity (enzyme activity; inhibitor; radiometric; 1 µM): 84%
O=C1NC(=O)c2cc(Nc3ccc(F)cc3)c(Nc3ccc(F)cc3)cc21  remaining signal (cell-free assay; 0.5 µM): 88.5%
Cc1cc(C)c(-n2ccn3nc(-c4cccnc4)cc23)cc1NC(=O)c1cc(C#N)cc(S(F)(F)(F)(F)F)c1  remaining binding (cell-free assay; competition with immobilised ligand; 0.1 µM): 87.3%
FC(F)(F)Oc1cccc(-c2cnc3ccc(-c4ccncc4)nn23)c1  activity vs control (enzyme activity; inhibitor; radiometric; 1 µM): 52%
